The text below walks through data of publication PMC9588738 (Cancer research, 2022).

For test [1], the target named is T1, PELP1 (Homo sapiens, UniProt Q8IZL8). Description: Biotin-Avidin pull-down assays. It counts as binding. The conditions noted are these: Biotin-tagged peptides, ZR75 nuclear lysate.
Target sequence in this assay (Q8IZL8 2-1130): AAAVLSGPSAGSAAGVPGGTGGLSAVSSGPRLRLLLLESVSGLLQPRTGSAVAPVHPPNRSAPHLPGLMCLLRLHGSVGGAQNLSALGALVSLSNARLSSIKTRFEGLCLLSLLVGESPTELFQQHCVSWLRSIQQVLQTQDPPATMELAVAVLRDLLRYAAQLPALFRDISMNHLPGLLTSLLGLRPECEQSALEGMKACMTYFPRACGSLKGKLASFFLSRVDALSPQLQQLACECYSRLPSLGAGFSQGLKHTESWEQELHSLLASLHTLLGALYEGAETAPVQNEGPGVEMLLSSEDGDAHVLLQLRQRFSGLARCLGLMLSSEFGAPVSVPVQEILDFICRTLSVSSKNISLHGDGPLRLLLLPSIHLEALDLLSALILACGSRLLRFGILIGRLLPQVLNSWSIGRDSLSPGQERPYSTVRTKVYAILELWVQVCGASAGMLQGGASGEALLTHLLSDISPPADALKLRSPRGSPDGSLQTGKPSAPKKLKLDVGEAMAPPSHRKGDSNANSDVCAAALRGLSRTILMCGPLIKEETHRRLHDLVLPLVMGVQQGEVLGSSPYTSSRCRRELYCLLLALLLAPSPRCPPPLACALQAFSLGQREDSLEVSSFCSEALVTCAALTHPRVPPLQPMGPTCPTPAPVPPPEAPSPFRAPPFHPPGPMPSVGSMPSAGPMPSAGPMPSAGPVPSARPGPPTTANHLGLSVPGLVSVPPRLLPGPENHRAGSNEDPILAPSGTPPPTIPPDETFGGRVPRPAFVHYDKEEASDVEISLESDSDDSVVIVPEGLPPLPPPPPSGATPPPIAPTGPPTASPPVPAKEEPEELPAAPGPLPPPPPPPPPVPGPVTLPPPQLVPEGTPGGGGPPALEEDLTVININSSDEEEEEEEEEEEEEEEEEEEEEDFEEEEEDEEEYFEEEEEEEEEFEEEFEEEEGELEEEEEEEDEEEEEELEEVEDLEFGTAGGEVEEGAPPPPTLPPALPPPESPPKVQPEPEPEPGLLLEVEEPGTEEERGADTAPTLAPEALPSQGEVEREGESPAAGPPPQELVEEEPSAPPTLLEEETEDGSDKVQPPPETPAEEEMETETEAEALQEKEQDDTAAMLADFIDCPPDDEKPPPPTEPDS
In test [2] the target is T1, PELP1. Description: PELP1 degradation by Western blotting. It counts as cell-based. The conditions noted are these: MCF7 cells, MG132 5 μM. In a few lines: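 ZR75 and MCF7 cells were exposed to graded test-compound concentrations for 24 h. For the proteasome arm, MCF7 cells received small molecule (10 μM, 4 and 6 h) or peptide (10 μM, 7 h), each ± MG132 (5 μM). Lysis used NP-40/Triton X-100 buffer with protease/phosphatase inhibitors and NEM. PELP1 was normalized to loading control, relative to untreated.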
Target sequence in this assay (Q8IZL8 whole entry): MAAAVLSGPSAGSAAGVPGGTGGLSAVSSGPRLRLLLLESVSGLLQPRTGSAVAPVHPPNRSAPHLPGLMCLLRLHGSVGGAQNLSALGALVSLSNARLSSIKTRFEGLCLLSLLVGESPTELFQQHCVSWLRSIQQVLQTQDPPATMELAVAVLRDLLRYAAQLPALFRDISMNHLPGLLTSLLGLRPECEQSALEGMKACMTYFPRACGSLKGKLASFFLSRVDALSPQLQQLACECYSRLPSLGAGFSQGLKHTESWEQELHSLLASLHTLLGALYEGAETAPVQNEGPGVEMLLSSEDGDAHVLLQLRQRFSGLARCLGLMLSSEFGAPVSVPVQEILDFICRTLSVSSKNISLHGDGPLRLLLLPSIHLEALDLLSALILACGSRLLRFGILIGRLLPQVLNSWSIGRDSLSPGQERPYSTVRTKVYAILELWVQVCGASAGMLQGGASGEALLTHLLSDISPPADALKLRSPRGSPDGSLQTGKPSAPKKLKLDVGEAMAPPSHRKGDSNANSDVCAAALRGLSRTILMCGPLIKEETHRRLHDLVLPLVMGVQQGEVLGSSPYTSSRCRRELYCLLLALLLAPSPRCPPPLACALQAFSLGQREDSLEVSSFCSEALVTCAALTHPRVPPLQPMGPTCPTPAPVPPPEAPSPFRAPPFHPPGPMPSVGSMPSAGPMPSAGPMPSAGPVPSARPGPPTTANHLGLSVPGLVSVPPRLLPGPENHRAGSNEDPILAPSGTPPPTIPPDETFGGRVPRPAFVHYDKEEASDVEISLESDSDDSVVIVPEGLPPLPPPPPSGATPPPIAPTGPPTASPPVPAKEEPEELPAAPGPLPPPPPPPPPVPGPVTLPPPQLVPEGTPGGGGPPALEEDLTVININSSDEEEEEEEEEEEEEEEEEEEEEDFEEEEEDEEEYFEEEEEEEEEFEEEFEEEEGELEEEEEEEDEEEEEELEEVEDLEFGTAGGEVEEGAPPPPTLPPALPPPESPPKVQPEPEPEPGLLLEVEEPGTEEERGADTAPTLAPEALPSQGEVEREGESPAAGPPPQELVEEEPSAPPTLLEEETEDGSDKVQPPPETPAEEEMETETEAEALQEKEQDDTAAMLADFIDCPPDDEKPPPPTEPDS

Test [3] deals with MCF7-TamR and MCF7-LTLT BC model cells. Description: Cell viability of therapy-resistant cells treated with PIP1. Format: cell-based, human. The conditions noted are these: 7 days.
Another test deals with ZR75-PELP1 cells. Kind of test: MTT cell viability assay, ZR75-PELP1 cells. It counts as cell-based, human. The method in brief: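 ZR75-PELP1 cells were treated with peptide every 3 days, and MTT absorbance was read at day 7 (n=3). A screen compared ZR75 with ZR75-PELP1 cells.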
In test [4] the test system is E2 mediated ERE reporter activation. Kind of test: ERE-luciferase reporter assay. Format: cell-based, human. The conditions noted are these: ZR75-PELP1 (PIP1) or ZR75 (SMIP34) cells.
The test system of test [5] is ZR75-PELP1 and MCF7-PELP1 cells. Kind of test: QCM chemotaxis cell migration assay. Format: cell-based, human. Particulars: 10 μM, 12 hours.
The subject of test [6] is PELP1-shRNA expressing ZR75 cells. Description: MTT cell viability assay, PELP1 knockdown cells. Format: cell-based, human. Particulars: PELP1 knockdown vs control.

“PIP1: PELP1 inhibiting peptide with TAT signal; TAT-PIP1: GRKKRRQRRRGGMVEFRWSCPGRRKAKA (not fully specified; left off: Gal4 activation domain, end not stated, kept)”: the “relative affinity to bind PELP1 (peptide pull-down)” value with PELP1 [1] is given as “higher affinity to bind to PELP1 than PIP2”. For the same substance, in the test with PELP1 [2], the “PELP1 degradation in presence of proteasome inhibitor MG132” value is “attenuated PIP1 mediated degradation of PELP1”. Besides, the “effect on cell viability of therapy-resistant cells” value in test [3] is reported as “significantly reduced the cell viability”. In the test on ZR75-PELP1 cells, the “comparison of activity between hits in MTT assays” value is reported as “more efficient anti-proliferative activity than PIP2”. Besides, the “effect on PELP1-mediated proliferation” value in the test with ZR75-PELP1 cells (TAT-tagged peptides every 3 days, read at 7 days) is listed as “significantly inhibited PELP1-mediated proliferation”. For the same substance, the “E2 induced ERE reporter activity” value in test [4] is reported as “significantly decreased E2 mediated ERE reporter activation”. In test [5], the cell migration result is on record as “significant decrease in the cell migration”. In test [6], the “activity when PELP1 is knocked down” value is reported as “substantially reduced the activity of PIP1”.
